Measurements: PubChem BioAssay AID540348 (Broad Institute, 2011)
Activity calls are given as the source filed them.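 The calls were made as follows: active = inhibitors whose fitted half-maximal dose is at most ten times the top tested dose; inconclusive = flat curve with 30 to 70% inhibition, or a poor fit; inactive = the rest.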

System: SK-MEL-5 TRPM1 promoter luciferase reporter, 24 h
Assay: TRPM1 reporter luminescence decrease in melanoma cells – SK-MEL-5 cells, luciferase, dry powder samples, MITF project, dose response (AID 540348)
Conditions: not given
Method in brief: (§1)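 Doses – dry-powder compounds tested as a dose series · System – SK-MEL-5 melanoma cells with stable TRPM1 promoter–luciferase reporter · Medium – DMEM lacking phenol red, supplemented with 10% iFBS · Times – cells plated day before, 24 h compound exposure, 37 °C · Technique – Steady-Glo luminescence after 5 min at room temperature, 0.5 s per well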
With `CC1CCN(CC(CS(=O)(=O)c2ccc([N+](=O)[O-])cc2)N2CCC(C)CC2)CC1` (centres undefined) the AC50 was 5.58 µM.
In the case of `O=C(COc1ccccc1)N/N=C/c1ccc([N+](=O)[O-])o1`, the AC50 was 2.6 µM.
Compound `CC1CCCCC1NC(=O)/C(C#N)=C/C=C/c1ccccc1[N+](=O)[O-]` (centres undefined) has an AC50 of 7.3 µM.
Compound `O=C(Nc1ccc(N2CCN(C(=O)c3ccccc3)CC2)cc1)c1ccc([N+](=O)[O-])o1` has an AC50 of 9.85 µM.
`CC(C)C(CCNC1CCN(C)CC1)c1ccc(Cl)cc1` (centres undefined) showed an AC50 of 10.6 µM.
In the case of `O=C(CNc1cccc2ccccc12)N/N=C/c1ccc([N+](=O)[O-])o1`, the AC50 was 2.42 µM.
In the case of `COc1cc(/C=N/NC(N)=O)c(Br)cc1OCC(=O)Nc1ccccc1C`, the AC50 was 17.7 µM.
For `Cc1ccc(C(C)C)c(OCc2nn(CC(=O)c3ccc(Cl)cc3)c3[n+]2CCCCC3)c1`, the AC50 was 13.8 µM.
For `O=C(Nc1ccc(-c2nc3ncccc3o2)cc1)c1ccc([N+](=O)[O-])o1`, the AC50 was 8.55 µM.
For `COc1cc2c(cc1OC)C(c1ccccc1)N(C(=O)CCl)CC2` (centres undefined), the AC50 was 5.19 µM.
For `CC1(C)CC(NC(=O)c2ccc(Cl)c(S(=O)(=O)N(Cc3ccccc3)c3ccccc3)c2)CC(C)(C)N1`, the AC50 was 6.34 µM.
With `CCN1c2ccccc2NC2N=C(OC)C(c3ccccc3)C21` (centres undefined) the AC50 was 0.808 µM.
`COc1ccc(S(=O)(=O)N(C(C)=O)c2ccc(OC(C)=O)c3ccccc23)cc1[N+](=O)[O-]` gave an AC50 of 2.87 µM.
`CN(C)CCCNC(=O)/C(=C\c1ccc(-c2ccc(Br)cc2)o1)NC(=O)c1ccccc1` showed an AC50 of 12.2 µM.
In the case of `CCN1CCN(C2=C(NS(=O)(=O)c3ccc(Br)cc3)C(=O)c3ccccc3C2=O)CC1`, the AC50 was 2.09 µM.
`Cc1nc2ccccc2n1/N=C/c1ccc([N+](=O)[O-])s1` gave an AC50 of 2.88 µM.
`Cc1ccc(C(=O)N/N=C/c2ccc([N+](=O)[O-])s2)cc1` showed an AC50 of 5.75 µM.
With `C=CCNC1=C(Cl)C(=O)c2ccccc2C1=O` the AC50 was 0.905 µM.
In the case of `O=C(Cn1ncc(Cl)c(Cl)c1=O)N1CCc2ccccc21`, the AC50 was 4.69 µM.
With `Cc1cc(C(C)(C)C)cc(C)c1Cn1c2[n+](c3ccc(C(F)(F)F)cc31)CCCCC2` the AC50 was 9.42 µM.
In the case of `O=c1c(Cl)c2oc3ccccc3nc-2c2ccccc12`, the AC50 was 6.17 µM.

System: not listed separately
Assay: as above
Conditions: SK-MEL-5 TRPM1 promoter luciferase reporter, 24 h; at 35 µM (top of the series)
Method in brief: as §1
For `Cc1[nH]c2ccccc2c1C(=O)CCl`, the activity change, negative = inhibition was -106% (inactive).
For `CCN(CC)CCNC(=O)c1c(C)n(-c2ccccc2)c2cc(Br)c(OC)cc12`, the activity change, negative = inhibition was -94.1% (inactive).
In the case of `CCN1CCCC1CNC(=O)c1ccc2c(c1)NC(=O)/C(=C\c1ccc(C)cc1)S2` (centres undefined), the activity change, negative = inhibition was -106% (inactive).
In the case of `Cc1ccc(C(O)(c2ccc(C)c(C)c2)C2CN3CCC2CC3)cc1C` (centres undefined), the activity change, negative = inhibition was -51% (inactive).
For `Cc1oc(-c2ccc(Cl)cc2)nc1CN1CCC(C(=O)NCCCN2CCCC(C)C2)CC1` (centres undefined), the activity change, negative = inhibition was -104% (inactive).
With `CC1=NNC(=O)/C1=C\c1cn(-c2ccccc2)nc1-c1ccc(F)cc1` the activity change, negative = inhibition was -106% (inactive).
With `CC1CN(C(=O)CCC(=O)NCCCN2CCC(Cc3ccccc3)CC2)c2cc(Cl)ccc2O1` (centres undefined) the activity change, negative = inhibition was -105% (inactive).
For `N=c1n(CCN2CCCC2)c2ccccc2n1CC(O)c1ccc(Cl)c(Cl)c1` (centres undefined), the activity change, negative = inhibition was -109% (inactive).
